The EternaBench riboswitch data

Tested on: MS2 coat protein
Assay: apparent Kd, MS2 coat protein; higher = weaker binding; RNA-MaP array; FMN 200 µM where present
Summary of the method: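 The apparent Kd is reported as the median of filtered per-cluster binding-curve fits. To get these curves, designs transcribed by stalled E. coli RNA polymerase on Illumina sequencing-chip clusters were titrated with SNAP-549-labelled MS2 coat protein from 0.7 or 1.5 nM, doubling to 3 µM. Titrations were run without and then with constant ligand in 100 mM Tris-HCl pH 7.5, 80 mM KCl, 4 mM MgCl2, BSA, DTT, yeast tRNA and Tween-20, and green signal was normalised to red-channel RNA signal and control-cluster median Fmax.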

[1] = designed as: OFF switch for flavin mononucleotide, no ligand
[2] = ligand present: flavin mononucleotide, designed as: OFF switch for flavin mononucleotide
[3] = designed as: ON switch for flavin mononucleotide, no ligand
[4] = ligand present: flavin mononucleotide, designed as: ON switch for flavin mononucleotide

| Sequence | apparent Kd [1] [nM] | apparent Kd [2] [nM] | apparent Kd [3] [nM] | apparent Kd [4] [nM] |
| --- | --- | --- | --- | --- |
| AACAGCUCGUCAGGAUAUACGUCACUGCGUCAGCAGUGUGGUAAGAUCACAUGAGGAUCACCCAUGUAGAAGGGACGAGCUGAU | 14.3 | 267 | – | – |
| AUAGGGCUACACUGAAAGACACAUGAGGAUCACCCAUGUGAGAGAAGGGCUUCUGGAGGGCUGAGGUAGGAUAUUUCACCUGGG | 18.6 | 22.6 | – | – |
| UUAUGCUGAGAGAAGGUUCAAACUACAUAUUGCAUACAUGAGGAUCACCCAUGUUGGUGAAUAAGAAAGGAUAUUUUACUGUAU | 86.6 | 63.1 | – | – |
| AAUAUAAAGAGCUGGCUCAAUUUAACAUGAGGAUCACCCAUGUAGGAUAUCAGCACGAUAAGUGCUGAGAAGGACAUCCAGCUC | 16.7 | 36 | – | – |
| GAUAAGGAAGGAUAUGUGGCCUUAUACAUGAGGAUCACCCAUGUUACGACAUACCACUACACAGAAGGUCUAUUAC | 32.2 | 30.5 | – | – |
| AACGCGUCAGGAUAUAGCGAAACUUAGGUAGUACAACCAUACUAGAAGGGACAUGAGGAUCACCCAUGUGGGUA | 209 | 104 | – | – |
| ACUAUACGAGGAUAUACUGUCGGGCCUCGGACAUAAAUACGACAUGAGGAUCACCCAUGUAGAAGGCGUUUACU | 31.2 | 54 | – | – |
| GCGUUGUACGAGAAGGCCAAUACAUGAGGAUCACCCAUGUUAAGUUGUUUUGGAGGAUAUCGAUCACAUUCAAUAAUGCAACGC | 6.71 | 5.77 | – | – |
| CUGAUGUUAGGAUAUCAGGCGCCCGCCACUGGCAAAGCGCAUGAGAAGGGACAUGAGGAUCACCCAUGUAGUAA | 28.2 | 47.6 | – | – |
| AUAAAACAUGAGGAUCACCCAUGUCAGUUAUCAUGAGGAUAUCCGCCGACCCGGGCGUAAGGAGAAGGCAUAUAAU | – | – | 39.3 | 20.1 |
| CACCGUUAGCGAGGAUAUCGUACAUGAGGAUCACCCAUGUAAUAAAUGAGAAUUUCGGAUGUAUGCGAGAAGGCGCAAAUCGGC | 59 | 43.4 | – | – |
| UAAUCGUUGCAGAAGGUUAUUUUUUUAACAUUUCUCUUAACAUGAGGAUCACCCAUGUUUUUGAUGAAGGAUAUGCAACGGUAG | 6.67 | 5.51 | – | – |
| GUAUUUAUAUAAGGAUAUAAGUCUAGGACAUGAGGAUCACCCAUGUGUGUCUUAGAAGGUAUAUGGGUAAUACUGUUACAGUAA | – | – | 226 | 112 |
| AUACAUGAGGAUCACCCAUGUUACAUGGUCUUGAUAUUACGUAGAAGGAUGAUAUUAUUAUUAGCAUAGGAUAUACAAUUUGUA | 57.5 | 44 | – | – |
| UUUAACAGAGGAUAUGCGAAUAAAUAAAACUUUUUUUUUUAACAUGAGGAUCACCCAUGUAGAAGGCUGAUUUU | 45.7 | 47.7 | – | – |
| AUAUUGAUAGUAAGGAUAUGCGUGUGUGUAGUUAUGCAGAAGGUACAUGAGGAUCACCCAUGUAUUAAUGUGUG | 18.1 | 21.6 | – | – |
| GGAAAUCAUGUAGGAUAUGCAUGGCGAAGCUACGCAGAAGGACAUGAGGAUCACCCAUGUUCUAGCGUCUGAGUUCAGAUGCAA | 20.4 | 56.3 | – | – |
| UACCACGUUUGAUUAGGCGUGACAUGAGGAUCACCCAUGUGUCAGGAUAUACAUGGGCGGGCCCAGUAGAAGGGACUUAAUAGC | – | – | 327 | 65.1 |
| AAAAAAAAAACGCAGGAUAUCCAAAAAAAAACAUGAGGAUCACCCAUGUAAAAAAAAAAAAAAUGGGAGAAGGGUGAAAAAAAAAA | – | – | 114 | 51 |
| AAUUCACAUGAGGAUCACCCAUGUCAGGAUAUGGUUUCACGUUUUUCUUUUCUUGAUUCCAGAAGGGACAGCUA | 65.6 | 82 | – | – |
| UGGACUGGGCAGAAGGGACAUGAGGAUCACCCAUGUCUUGGGCUACUUCAGUCAGGAUAUGCCCGUUGAAUAUCCGUGCAUCAA | 10.2 | 52.6 | – | – |
| UUGGACGUCGUAGGAUAUGUAGGGUAUUCCUACAUGAGGAUCACCCAUGUUGACAUGGAAGAAGGACAGAAGGACGAUGUCCAU | – | – | 183 | 4.94 |
| AUUAUAUAGUCAGGAUAUAGAAUAUUAUUUUAACAUGAGGAUCACCCAUGUAACCUUAUGUGUAGCUAGAAGGGACAUUUAUUA | 85.5 | 131 | – | – |
| AGCAUGUUUACAUGAGGAUCACCCAUGUUUUUUUAGGAUAUCAGAAGGUACAAUUUGUGUUAGAGUAAGGAUAUGAUAUAUGCG | – | – | 12.6 | 8.88 |
| UAAAAGACUAGCUUUGGUAAGAUCACAUGAGGAUCACCCAUGUAGGAUAUGAGCAGAAAAUCUGCUCAGAAGGACAUGCUAGUC | 16.2 | 156 | – | – |
| UCCUGAUCGAGAGGUAGGAGUGGUAGAAGGCGACCGGUGCCAGAUGACAUGAGGAUCACCCAUGUCGAGGAUAUACCACUGAAU | 7.04 | 12.1 | – | – |
| AGCGGAGACAUGAGGAUCACCCAUGUCAGUGCCGGCGAUACCAGAAGGCCCGGCGGGCCUCGGCGGGAGGAUAUGGGUUCAACA | – | – | 51.8 | 14.9 |
| GACAUACAUGAGGAUCACCCAUGUUCAGGCGGACAAGGAUAUGUGUGGAAACCAUACUAUACAGAAGGUGUCUGUC | – | – | 24.8 | 17.3 |

| Sequence | apparent Kd [1] [nM] | apparent Kd [2] [nM] | apparent Kd [3] [nM] | apparent Kd [4] [nM] |
| --- | --- | --- | --- | --- |
| UUAAAUCAUGUAGGAUAUGCAUGGCGAAGCUACGCAGAAGGACAUGAGGAUCACCCAUGUGCUAGCGUCUGAGAACAGAUGCAA | 42 | 235 | – | – |
| CCGCUGUCAGGAUAUCGUGCAUACAACGAAAGUUCUAUGUGCGAGAAGGGACAUGAGGAUCACCCAUGUUUCCG | 16.6 | 25.8 | – | – |
| UCACGGGACUAAGGAUAUAUGUGUACCAUUUUCAUAGAAGGUAGAAUGUUUGAUCAUAAACUAAACAUGAGGAUCACCCAUGUU | 27 | 25.1 | – | – |
| GGGAUUAAGGCAGGAUAUCCGGGUUGGCCUCGACAUGAGGAUCACCCAUGUGGAGAAGGGCCGACUGCUCGAAAGGCGGUCAAG | 214 | 67.4 | – | – |
| UCAUUUCUGUAAGGAUAUUUAAACAUGACGAUACAUGAGGAUCACCCAUGUAAAGAAGGUACAAAUACAUAUAAUGCAAUGUUC | 7.55 | 7.39 | – | – |
| GUAGCAUAAUCAGGAUAUUCAGAGAAUAGAUAGACAUGAGGAUCACCCAUGUGGCGAAAGCCUAGGGAGAAGGGAUAAUGCUAC | – | – | 190 | 32.5 |
| AACCAUGAGCGAGGAUAUCACCCUACGGAGUGGUGAGAAGGCGCAACAUGAGGAUCACCCAUGUACAAAUGCGGGACCCUUUUC | 31 | 92.6 | – | – |
| GGUGCCAUGUAGAAGGCAGAUCUGAUUCAGAUCUGAGGAUAUACAUGAGGAUCACCCAUGUAAGGGCACCGCACGAGAGUGCAA | 6.56 | 10.2 | – | – |
| AUCAGCUCGUCAGGAUAUGCAUCACUGCUUCGGCAGUGUGGUAAGAUCACAUGAGGAUCACCCAUGUAGAAGGGACGAGCUGAU | 9.83 | 69.4 | – | – |
| GCUUGUGAAGGAUAUACUGGCGACAUGCGCUCAACACGCGCACAUGAGGAUCACCCAUGUAGAAGGUCAAACAU | 23.9 | 33 | – | – |
| AAAAAACAUGAGGAUCACCCAUGUUAGGAUAUCGUGCAGAAAAAAAAAAAAAACUGCACGAGAAGGAACAAGGA | 74.5 | 98.8 | – | – |
| UUUGCAUUCCGAGGAUAUUCAUAUAAUAAAUAAACAUGAGGAUCACCCAUGUGGCGAAAGCCUAGGGAGAAGGCGGUAUGCUUU | – | – | 155 | 26.8 |
| CUAGUAUAUCAGGAUAUGAUUUUGUGUAGUUGGUCAGAAGGGAUGACAUGAGGAUCACCCAUGUUAAGGAGUGA | 122 | 146 | – | – |
| AAUAUGUUGCAGAAGGUUAUAUUUAUUUAGUACCUCAUGACAUGAGGAUCACCCAUGUUUUUGUUGAAGGAUAUGCAAUAUAUU | 17.1 | 13.7 | – | – |
| UAAACGUUCUAGAAGGUGCUUUUGUUAAACAAGCAAGGAUAUAGACAUGAGGAUCACCCAUGUCUUUUAGACAUCGACAUACUU | 6.9 | 8.03 | – | – |
| GACCGUCACAGUUACCGGUUGAACGAGGAUAUGAUUACUGGGCCUGCACAUGAGGAUCACCCAUGUCAGAAGGCGUUCAGUCCC | 5.86 | 18.9 | – | – |
| AAAAAAAAAAGGCAGGAUAUCCAAAAAAAAACAUGAGGAUCACCCAUGUAAAAAAAAAAAAAAUGGGAGAAGGGCCAAAAAAAAAA | – | – | 39.2 | 14.3 |
| UAUAUAUAGGCAGGAUAUACAUGAAUAUAUAUAAUAUAAUAUGAUGUAACAUGAGGAUCACCCAUGUAGAAGGGCCAAUAUAUA | 32.6 | 64.9 | – | – |
| AAGAGUGCAGGAUAUACUUGUUAGGACGGUUGGAUGGUUUGACAUGAGGAUCACCCAUGUAGAAGGGCAGAGAG | 67.7 | 67.8 | – | – |
| UGUCGGAGCAGAGGAUAUACAUGAGGAUCACCCAUGUAAAUGGAAGAAGCCUGGAAACAGGCAAUGUAGAAGGCUGCUCCGACA | 132 | 970 | – | – |
| AGGAAGUGAGGAUAUGCAGCAGCUAGUGGACGCUAGCGCAUGUAGAAGGCACAUGAGGAUCACCCAUGUUUAAA | 32.1 | 36.2 | – | – |
| GCAAAUUAGUGAGGAUAUACAUAAUUUAUUUCUGUAGAAGGCACAAACCUCAAGACAUGAGGAUCACCCAUGUGGUAUUUAAGC | 155 | 415 | – | – |
| UGAGCCUCGUGAGGAUAUACAUGAGGAUCACCCAUGUAAUAAAGUGAACGGAGGAAACUCCGAAUGUAGAAGGCACGAGGCUUA | 18.7 | 146 | – | – |
| GUAAUUACGAGAGGAUAUUGACAUGAGGAUCACCCAUGUAUUUGGGAGUGUUCACUGAAUUCUUACGAGAAGGCUCGUAAAUAC | 213 | 214 | – | – |
| CGUGCUUAUGUAGGAUAUGGUUAUCUAUGUCUAGUUACUAGACAUAGAUAACCAGAAGGACAUGAGGAUCACCCAUGUAGCACG | 14.6 | 25.8 | – | – |
| ACGGAACAUGAGGAUCACCCAUGUAUCUGAGAUAAGCUCUCGCAGGAUAUUGAGAGAAGCCUAUUCGAGAAGGGUGACAGCAAA | – | – | 90.1 | 30.1 |
| ACAUCGUGAGACAUGAGGAUCACCCAUGUGUGAUAGUGGGCACAGGAUAUCCAAAUUUGGAAUUUGGAGAAGGGUGAUCGUUAA | – | – | 72.1 | 68.6 |
